The record followed here is ChEMBL document CHEMBL1122909, “Psoralenamines. 3. Synthesis, pharmacological behavior, and DNA binding of 5-(aminomethyl)-8-methoxy-, 5-[[(3-aminopropyl)oxy]methyl]-, and 8-[(3-aminopropyl)oxy]psoralen derivatives” (1985).

One assay has as its system Nucleic Acid. Description: Evaluated for photo-cross-linking of DNA. Type of assay: functional. The essentials:
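Sonicated calf thymus DNA (200 µg) plus psoralen 0.1–100 µg/mL in 10 mM Tris-HCl, 1 mM EDTA, pH 7.0. Irradiated 30 min (~365 nm, 24 kJ/m2), heated 100 °C 5 min, ice-cooled. Double- vs single-stranded DNA resolved on hydroxylapatite with 50–500 mM phosphate gradient. The concentration giving 50% cross-linked DNA is expressed relative to 8-MOP.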

A further assay concerns Mus musculus. The experiment in a line: Evaluated in vivo for its photosensitization activity, against increase in skin thickness relative to that of 8-MOP. Also noted: unit: % of 8-MOP. Type of assay: functional. The essentials:
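Female hairless Hr/Hr mice, 4–6 weeks, 5–28 per group. Compound given ip at 0.6, 6 or 60 mg/kg (reported at 6 mg/kg). UVA from four TL20W/09 tubes after 5 min–2 h, 4 J cm-1 as printed. Skin-fold thickness measured by caliper 24 h post-irradiation, expressed relative to 8-MOP (=100%).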

In assay [1] the test system is NHIK3025. Description: Evaluated for DNA. photo-cross-linking in cell line NHIK 3025 cross-linking affinity measured by alkaline elution technique. Type of assay: functional, Homo sapiens. Summed up:
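NHIK 3025 cells (~10^6) labelled 16 h with [3H]thymidine (1 µCi/mL). Psoralen in PBS at 1–90 µg/mL, 10-min equilibration, then irradiation 0.8 J/cm2 at ~365 nm. Cells trypsinized and lysed on 2-µm filter (0.2% Sarcosyl, 2 M NaCl, 40 mM EDTA, pH 10), then eluted at pH 12.2. Relative efficiency vs 8-MOP is read from concentrations giving similar elution retardation.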

The test system of assay [2] is NHIK3025. The experiment in a line: Evaluated in vitro for phototoxic effect on human cell line NHIK 3025, assay performed using threefold dilution and result reported by one dilution step. Type of assay: functional.
Assay [3] has as its system Tetrahymena thermophila. Description: Evaluated for DNA photo-cross-linking in Tetrahymena thermophila and relative cross-linking affinity measured by the alkaline elution technique. The assay is classed as functional. Summed up: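 Tetrahymena thermophila ~2×10^5 cells prelabelled with [3H]thymidine; phototreated with psoralen in 10 mM Tris-HCl pH 7.4 at ~365 nm. Interstrand cross-links are measured by alkaline elution: cells lysed on 2-µm filter (0.2% Sarcosyl, 2 M NaCl, 40 mM EDTA, pH 10), eluted at pH 12.2. Efficiency relative to 8-MOP is taken from concentrations giving similar elution retardation.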

For assay [4], the system named is Tetrahymena thermophila. Description: Evaluated in vitro for phototoxic effect on ciliate Tetrahymena thermophila cells. Type of assay: functional.

Compound `COc1c2occc2c(CN2CCOCC2)c2ccc(=O)oc12.Cl` showed a Photo-cross-linking of DNA in the assay on Nucleic Acid of 0.1. In the assay on Mus musculus, the Photosensitization is 154. In the assay with NHIK3025 [1], this compound returned a DNA crosslinking below 1. The Phototoxic effect in the assay on NHIK3025 [2] and in the assay on Tetrahymena thermophila [4] was 0.3 in each case. The compound also gave a DNA photo-crosslinking in the assay with Tetrahymena thermophila [3] of 6.
For `COc1c2occc2c(CN2CCCCC2)c2ccc(=O)oc12.Cl`, in the assay on Nucleic Acid, the Photo-cross-linking of DNA was 0.3. The Photosensitization in the assay with Mus musculus is listed as 238. For the same compound, in the assay with NHIK3025 [1], the DNA crosslinking was 19. In addition, the Phototoxic effect in the assay with NHIK3025 [2] is given as 3. The same compound showed a DNA photo-crosslinking with Tetrahymena thermophila [3] of 8.
`COc1c2occc2c(CN(CCO)CCO)c2ccc(=O)oc12.Cl`: the Photo-cross-linking of DNA in the assay on Nucleic Acid came to 0.2. Further, in the assay on Mus musculus, the Photosensitization is recorded as 339. Besides, the DNA crosslinking in the assay with NHIK3025 [1] was 1. In addition, the Phototoxic effect in the assay on NHIK3025 [2] is 3; in the assay with Tetrahymena thermophila [4] it was 0.3. Further, the DNA photo-crosslinking with Tetrahymena thermophila [3] was found to be 3.
Compound `COc1c2occc2c(CN2CCN(C)CC2)c2ccc(=O)oc12.Cl` returned a Photo-cross-linking of DNA with Nucleic Acid of 0.2. Besides, in the assay with Mus musculus, the Photosensitization is recorded as 325. In the assay with NHIK3025 [1], this compound gave a DNA crosslinking of 9. The Phototoxic effect in the assay on NHIK3025 [2] was found to be 5; in the assay with Tetrahymena thermophila [4], 10.
As to `COc1c2occc2c(CO)c2ccc(=O)oc12`, the Photo-cross-linking of DNA in the assay on Nucleic Acid amounted to 0.07.
Consider `COc1c2occc2c(C[N+](C)(C)C)c2ccc(=O)oc12.[Cl-]`, for which the Photo-cross-linking of DNA in the assay with Nucleic Acid came to 0.1. Besides, the Photosensitization in the assay with Mus musculus is reported as 140. In the assay on NHIK3025 [1], this compound yielded a DNA crosslinking of 3. Besides, the values for the Phototoxic effect in the assay on NHIK3025 [2] and with Tetrahymena thermophila [4] were 1 and 0.3, respectively. This compound also displayed a DNA photo-crosslinking in the assay on Tetrahymena thermophila [3] of 2.
As for `COc1c2occc2cc2ccc(=O)oc12` [METHOXSALEN], the Photo-cross-linking of DNA in the assay with Nucleic Acid was 1. Further, the Photosensitization with Mus musculus came out at 100. The DNA crosslinking in the assay on NHIK3025 [1] was 100. Also, the Phototoxic effect in the assay with NHIK3025 [2] and in the assay on Tetrahymena thermophila [4] was 100 in each case. The same compound came in with a DNA photo-crosslinking in the assay on Tetrahymena thermophila [3] of 100.
`COc1c2occc2c(CN)c2ccc(=O)oc12.Cl` showed a Photo-cross-linking of DNA in the assay on Nucleic Acid of 2.1. For the same compound, in the assay on Mus musculus, the Photosensitization is reported as 172. The compound also gave a DNA crosslinking with NHIK3025 [1] of 8. In addition, the Phototoxic effect worked out at 1 in the assay with NHIK3025 [2] and 5 with Tetrahymena thermophila [4]. Also, in the assay on Tetrahymena thermophila [3], the DNA photo-crosslinking was found to be 3.
`CC[N+](CC)(CC)Cc1c2ccoc2c(OC)c2oc(=O)ccc12.[Cl-]`: the Photo-cross-linking of DNA with Nucleic Acid worked out at 0.05. For the same compound, the Photosensitization in the assay on Mus musculus is on record as 133. The compound also yielded a DNA crosslinking in the assay with NHIK3025 [1] of 8. Moreover, the Phototoxic effect in the assay with NHIK3025 [2] is 3; in the assay on Tetrahymena thermophila [4], 5. This compound showed a DNA photo-crosslinking in the assay with Tetrahymena thermophila [3] of 14.
In the assay with Nucleic Acid, `COc1c2occc2c(CN(C)CCO)c2ccc(=O)oc12.Cl` came in with a Photo-cross-linking of DNA of 0.5. In the assay on Mus musculus, the Photosensitization was 306. This compound also displayed a DNA crosslinking in the assay on NHIK3025 [1] of 15. Also, the Phototoxic effect was 2 with NHIK3025 [2] and 3 in the assay with Tetrahymena thermophila [4].
Compound `COc1c2occc2c(COCCC[N+](C)(C)C)c2ccc(=O)oc12.[Br-]` yielded a Photo-cross-linking of DNA with Nucleic Acid of 0.1. Besides, the DNA crosslinking with NHIK3025 [1] is on record as 1. Further, the Phototoxic effect in the assay with NHIK3025 [2] is recorded as 3; in the assay on Tetrahymena thermophila [4], below 0.3. This compound also came in with a DNA photo-crosslinking with Tetrahymena thermophila [3] of 4.
In turn, `COCc1c2ccoc2c(OC)c2oc(=O)ccc12` gave a Photo-cross-linking of DNA in the assay with Nucleic Acid of 0.04.
The compound `O=c1ccc2cc3ccoc3c(OCCO)c2o1` came in with a Photo-cross-linking of DNA in the assay on Nucleic Acid of 1.
On the same count and under the same terms, the same measure for `COc1c2occc2c(COCCCO)c2ccc(=O)oc12`: below 0.07.
Take `C[N+](C)(C)CCCOc1c2occc2cc2ccc(=O)oc12.[Br-]`: the Photo-cross-linking of DNA in the assay with Nucleic Acid came out at 1.1. The Photosensitization in the assay on Mus musculus is recorded as 477. Moreover, the DNA crosslinking in the assay with NHIK3025 [1] is recorded as 3. Moreover, the Phototoxic effect in the assay with NHIK3025 [2] was determined as 15; in the assay on Tetrahymena thermophila [4], 3. This compound also yielded a DNA photo-crosslinking in the assay with Tetrahymena thermophila [3] of 5.
As for `COc1c2occc2c(CN(C)C)c2ccc(=O)oc12.Cl`, in the assay with Nucleic Acid, the Photo-cross-linking of DNA amounted to 0.6. The Photosensitization with Mus musculus was 194. For the same compound, in the assay on NHIK3025 [1], the DNA crosslinking amounted to 24. Also, the results for the Phototoxic effect in the assay with NHIK3025 [2] and in the assay with Tetrahymena thermophila [4] were 7 and 15, respectively. Moreover, in the assay on Tetrahymena thermophila [3], the DNA photo-crosslinking amounted to 14.
On to `CN1CC[N+](C)(CCCOc2c3occc3cc3ccc(=O)oc23)CC1.[Br-]`, for which the Photo-cross-linking of DNA with Nucleic Acid worked out at 2.5. Also, in the assay on Mus musculus, the Photosensitization is on record as 463. Also, the DNA crosslinking with NHIK3025 [1] worked out at 7. Further, the Phototoxic effect with NHIK3025 [2] and with Tetrahymena thermophila [4] was 10 in each case. The DNA photo-crosslinking with Tetrahymena thermophila [3] stood at 2.
For the compound `COc1c2occc2c(CN(C(C)C)C(C)C)c2ccc(=O)oc12.Cl`, in the assay with Nucleic Acid, the Photo-cross-linking of DNA was found to be 0.15. Further, the Photosensitization with Mus musculus worked out at 87. Further, the DNA crosslinking in the assay with NHIK3025 [1] stood at 12. For the same compound, the Phototoxic effect came to 2 in the assay with NHIK3025 [2] and 10 with Tetrahymena thermophila [4].
Take `Br.CCN(CC)CCCOc1c2occc2cc2ccc(=O)oc12`: the Photo-cross-linking of DNA in the assay on Nucleic Acid amounted to 1.8. Also, the Photosensitization with Mus musculus turned out to be 357. Further, the DNA crosslinking in the assay on NHIK3025 [1] came out at 190. The values for the Phototoxic effect in the assay with NHIK3025 [2] and with Tetrahymena thermophila [4] were 100 and 150, respectively. The DNA photo-crosslinking in the assay on Tetrahymena thermophila [3] was 170.
